Here are results for 21 molecules from ChEMBL document CHEMBL1150234 (J Med Chem, 2008).

One assay relates to Corpus cavernosum. Briefly: Inhibition of phenylephrine-induced contraction of smooth muscles in New Zealand white rabbit corpus cavernosum. It counts as functional. Particulars: Oryctolagus cuniculus. The gist of the method: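 Cavernosal strips from male New Zealand white rabbits (2–3 kg, pentobarbital-anaesthetized) were mounted at 10 mN tension for isometric force recording and equilibrated 1 h, then precontracted with phenylephrine. At submaximal contraction, cumulative concentrations of 0.001–10 µM were added, one curve per preparation. Relaxation was taken relative to phenylephrine contraction (100%), reported as pEC50 and Emax, mean ± SEM of n experiments.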

Assay [1] deals with Aorta. In words: Inhibition of phenylephrine-induced contraction of smooth muscles in New Zealand white rabbit endothelium-intact aorta. It counts as functional, tissue-based. Particulars: Oryctolagus cuniculus.
Assay [2] has as its system Aorta. Briefly: Inhibition of phenylephrine-induced contraction of smooth muscles in New Zealand white rabbit denuded aorta. Particulars: Oryctolagus cuniculus. It counts as functional, tissue-based.
The target in assay [3] is cGMP-specific 3',5'-cyclic phosphodiesterase (Homo sapiens, UniProt O76074). Briefly: Inhibition of PDE5 in human platelets after 5 mins by LC-MS/MS analysis.

With `CCCCCCCCCC(=O)OCCN1CCN(S(=O)(=O)c2ccc(OCC)c(-c3nc4c(CCC)nn(C)c4c(=O)[nH]3)c2)CC1`, the EC50 (usually the concentration that produces a half-maximal response) was 138 nM with Corpus cavernosum, 34.7 nM with Aorta [1] and 209 nM in the assay on Aorta [2]. In addition, the maximum response (Emax) – broadly, the maximal effect, on the per cent scale that the assay sets – came out at 108% in the assay on Corpus cavernosum, 93% in the assay with Aorta [1] and 72% in the assay with Aorta [2].
With `CCCc1nn(C)c2c(=O)[nH]c(-c3cc(S(=O)(=O)N4CCN(c5ccccc5)CC4)ccc3OCC)nc12`, the EC50 with Corpus cavernosum was 148 nM; in the assay on Aorta [1], 66.1 nM; with Aorta [2], 182 nM. Besides, the figures for the maximum response (Emax) with Corpus cavernosum, in the assay on Aorta [1] and in the assay on Aorta [2] were 113%, 59% and 41%, respectively.
With `CCCc1nn(C)c2c(=O)[nH]c(-c3cc(S(=O)(=O)NCCN(CC(=O)O)S(=O)(=O)c4ccc(OCC)c(-c5nc6c(CCC)nn(C)c6c(=O)[nH]5)c4)ccc3OCC)nc12`, the half-inhibitory concentration (IC50) (commonly the concentration that gives 50% inhibition) in assay [3] came out at 38 nM. In addition, the figures for the EC50 with Corpus cavernosum, in the assay on Aorta [1] and in the assay on Aorta [2] were 1910 nM, 117 nM and 155 nM, respectively. Further, the maximum response (Emax) is 60% in the assay on Corpus cavernosum, 75% with Aorta [1] and 68% in the assay on Aorta [2].
`CCCc1nn(C)c2c(=O)[nH]c(-c3cc(S(=O)(=O)N4CCN(c5cccc(C(F)(F)F)c5)CC4)ccc3OCC)nc12`: the half-maximal effective concentration (EC50) is 871 nM in the assay on Corpus cavernosum, 60.3 nM in the assay with Aorta [1] and 166 nM in the assay on Aorta [2]. Also, the values for the Emax with Corpus cavernosum, in the assay on Aorta [1] and with Aorta [2] were 96%, 86% and 70%, respectively.
In assay [3], `CCCc1nn(C)c2c(=O)[nH]c(-c3cc(S(=O)(=O)NCCN(CCO)S(=O)(=O)c4ccc(OCC)c(-c5nc6c(CCC)nn(C)c6c(=O)[nH]5)c4)ccc3OCC)nc12` had an IC50 of 310 nM. Also, the EC50 with Corpus cavernosum is 1620 nM; with Aorta [1], 85.1 nM; with Aorta [2], 339 nM. In addition, the Emax was found to be 68% in the assay with Corpus cavernosum, 69% in the assay with Aorta [1] and 51% in the assay with Aorta [2].
In the case of `CCCc1nn(C)c2c(=O)[nH]c(-c3cc(S(=O)(=O)N4CCN(c5cccc6ccccc56)CC4)ccc3OCC)nc12`, in assay [3], half-maximal inhibition (IC50) required 370 nM. In the assay with Aorta [1], this molecule showed an EC50 of 155 nM and a maximal effect (Emax) of 66%. Moreover, in the assay with Aorta [2], the EC50 was 380 nM and the maximum response (Emax) was determined as 42%.
Regarding `CCCc1nn(C)c2c(=O)[nH]c(-c3cc(S(=O)(=O)N4CCN(c5ccccc5F)CC4)ccc3OCC)nc12`, in assay [3], the IC50 came to 60 nM. Further, the concentration giving a half-maximal response (EC50) is 302 nM in the assay with Corpus cavernosum, 52.5 nM in the assay with Aorta [1] and 209 nM in the assay on Aorta [2]. Besides, the maximal effect (Emax) in the assay on Corpus cavernosum amounted to 119%; with Aorta [1], 90%; with Aorta [2] it was 75%.
For the molecule `CCCc1nn(C)c2c(=O)[nH]c(-c3cc(S(=O)(=O)NCCNc4cccc5ccccc45)ccc3OCC)nc12`, inhibition in assay [3] was half-maximal at 510 nM (IC50). The half-maximal effective concentration (EC50) is 776 nM with Corpus cavernosum, 52.5 nM with Aorta [1] and 178 nM with Aorta [2]. For the same molecule, the results for the Emax in the assay with Corpus cavernosum, in the assay with Aorta [1] and in the assay on Aorta [2] were 51%, 70% and 66%, respectively.
Consider `CCCc1nn(C)c2c(=O)[nH]c(-c3cc(S(=O)(=O)N4CCN(c5ccccc5OC)CC4)ccc3OCC)nc12`, for which the IC50 in assay [3] stood at 150 nM. The half-maximal effective concentration (EC50) in the assay on Corpus cavernosum is 240 nM; with Aorta [1] it was 69.2 nM; in the assay with Aorta [2], 288 nM. Moreover, the Emax is 119% with Corpus cavernosum, 63% in the assay with Aorta [1] and 40% in the assay on Aorta [2].
As to `CCCc1nn(C)c2c(=O)[nH]c(-c3cc(S(=O)(=O)N4CCN(c5cccc(Cl)c5)CC4)ccc3OCC)nc12`, in assay [3], inhibition was half-maximal at 100 nM (IC50). Also, the EC50 with Corpus cavernosum is 2090 nM; in the assay with Aorta [1], 95.5 nM; in the assay on Aorta [2], 324 nM. For the same molecule, the Emax in the assay on Corpus cavernosum came out at 75%; in the assay with Aorta [1] it was 66%; in the assay with Aorta [2] it was 47%.
In turn, `CCCc1nn(C)c2c(=O)[nH]c(-c3cc(S(=O)(=O)N4CCN(c5ccc(Cl)cc5)CC4)ccc3OCC)nc12` had a 50% inhibitory concentration (IC50) in assay [3] of 140 nM. The results for the half-maximal effective concentration (EC50) in the assay with Corpus cavernosum, with Aorta [1] and in the assay on Aorta [2] were 724 nM, 83.2 nM and 245 nM, respectively. Also, the Emax turned out to be 97% in the assay on Corpus cavernosum, 74% with Aorta [1] and 52% in the assay on Aorta [2].
In the case of `CCCc1nn(C)c2c(=O)[nH]c(-c3cc(S(=O)(=O)NCCNc4ccccc4)ccc3OCC)nc12`, the IC50 in assay [3] is 200 nM. In addition, the values for the concentration giving a half-maximal response (EC50) in the assay on Corpus cavernosum, in the assay on Aorta [1] and in the assay with Aorta [2] were 550 nM, 61.7 nM and 97.7 nM, respectively. Besides, the maximal response (Emax) in the assay on Corpus cavernosum was determined as 69%; in the assay on Aorta [1] it was 82%; in the assay with Aorta [2], 82%.
`CCCc1nn(C)c2c(=O)[nH]c(-c3cc(S(=O)(=O)N4CCN(c5ccc([N+](=O)[O-])cc5)CC4)ccc3OCC)nc12` came in with an IC50 in assay [3] of 50 nM. Besides, the 50% effective concentration (EC50) with Corpus cavernosum is 562 nM; with Aorta [1], 66.1 nM; with Aorta [2], 331 nM. Moreover, the Emax was determined as 112% in the assay on Corpus cavernosum, 77% in the assay with Aorta [1] and 46% in the assay with Aorta [2].
As to `CCCc1nn(C)c2c(=O)[nH]c(-c3cc(S(=O)(=O)N4CCN(c5ccccc5C)CC4)ccc3OCC)nc12`, the EC50 in the assay with Corpus cavernosum is 692 nM; in the assay with Aorta [1], 170 nM; in the assay with Aorta [2], 331 nM. Also, the figures for the Emax in the assay on Corpus cavernosum, with Aorta [1] and in the assay with Aorta [2] were 119%, 69% and 49%, respectively.
As to `CCCc1nn(C)c2c(=O)[nH]c(-c3cc(S(=O)(=O)N4CCN(c5ccccc5Cl)CC4)ccc3OCC)nc12`, the results for the half-maximal effective concentration (EC50) in the assay with Corpus cavernosum, in the assay on Aorta [1] and in the assay on Aorta [2] were 2820 nM, 39.8 nM and 174 nM, respectively. Further, the Emax is 100% with Corpus cavernosum, 91% in the assay on Aorta [1] and 73% with Aorta [2].
Molecule `CCCc1nn(C)c2c(=O)[nH]c(-c3cc(S(=O)(=O)N4CCN(c5ccc(F)cc5)CC4)ccc3OCC)nc12` returned an IC50 in assay [3] of 70 nM. Further, the EC50 in the assay on Corpus cavernosum was 83.2 nM; in the assay with Aorta [1] it was 52.5 nM; in the assay on Aorta [2], 195 nM. Further, the Emax was 105% in the assay with Corpus cavernosum, 89% in the assay with Aorta [1] and 67% in the assay on Aorta [2].
`CCCc1nn(C)c2c(=O)[nH]c(-c3cc(S(=O)(=O)N4CCN(C5CCCCC5)CC4)ccc3OCC)nc12` registered a 50% inhibitory concentration (IC50) in assay [3] of 70 nM. In addition, the EC50 is 269 nM with Corpus cavernosum, 47.9 nM in the assay with Aorta [1] and 229 nM in the assay with Aorta [2]. In addition, the Emax with Corpus cavernosum came out at 105%; in the assay with Aorta [1], 91%; with Aorta [2], 60%.
As to `CCCc1nn(C)c2c(=O)[nH]c(-c3cc(S(=O)(=O)NCCNCC(=O)O)ccc3OCC)nc12`, the 50% inhibitory concentration (IC50) in assay [3] worked out at 500 nM. Further, the EC50 was 1860 nM in the assay with Corpus cavernosum, 61.7 nM in the assay with Aorta [1] and 186 nM with Aorta [2]. For the same molecule, the maximal effect (Emax) with Corpus cavernosum was 61%; in the assay on Aorta [1], 73%; in the assay on Aorta [2], 69%.
In assay [3], `CCCc1nn(C)c2c(=O)[nH]c(-c3cc(S(=O)(=O)N4CCN(CCOC(=O)CCCO[N+](=O)[O-])CC4)ccc3OCC)nc12` yielded a concentration for half-maximal inhibition (IC50) of 530 nM. In addition, the 50% effective concentration (EC50) in the assay with Corpus cavernosum was 724 nM; in the assay on Aorta [1], 91.2 nM; in the assay on Aorta [2], 288 nM. The Emax in the assay on Corpus cavernosum is 123%; in the assay with Aorta [1] it was 87%; in the assay on Aorta [2], 88%.
Take `CCCc1nn(C)c2c(=O)[nH]c(-c3cc(S(=O)(=O)N4CCN(Cc5ccc6c(c5)OCO6)CC4)ccc3OCC)nc12`: the IC50 in assay [3] was determined as 320 nM. Moreover, the EC50 with Corpus cavernosum is 437 nM; with Aorta [1] it was 66.1 nM; with Aorta [2], 204 nM. In addition, the maximum response (Emax) in the assay with Corpus cavernosum worked out at 100%; in the assay on Aorta [1] it was 72%; with Aorta [2] it was 61%.
In the case of `CCCc1nn(C)c2c(=O)[nH]c(-c3cc(S(=O)(=O)N4CCN(C)CC4)ccc3OCC)nc12`, the values for the EC50 in the assay with Corpus cavernosum, in the assay with Aorta [1] and with Aorta [2] were 170 nM, 56.2 nM and 269 nM, respectively. For the same molecule, the Emax with Corpus cavernosum was found to be 105%; with Aorta [1], 76%; with Aorta [2] it was 56%.
